{"data": "Published values of several laboratories", "UGT1A4": "UDP-glucuronosyltransferase 1A4 (UGT1A4, Homo sapiens, UniProt P22310)", "CYP2C19": "Cytochrome P450 2C19 (CYP2C19, Homo sapiens, UniProt P33261)", "note": "Each line is one published result; the experiments were not run side by side."}
{"SMILES": "N=C(N)NCc1ccc(NC(=O)c2ccc(C(=O)Nc3cnc(C4=CCN(C(=N)N)CC4)cn3)cc2)cc1", "target or system": "NIH3T3", "test": "cell growth or viability, MTS", "setting": "24 h", "quantity": "CC50", "value": "> 585 µM"}
{"SMILES": "CC(=O)c1cc(C(=O)N[C@@H](C)Cn2ccc(-c3ccc(C#N)c(Cl)c3)n2)[nH]n1", "target or system": "UGT1A4", "test": "enzyme activity, inhibitor", "system": "human, liver microsomes", "quantity": "IC50", "value": "> 50 µM"}
{"SMILES": "COC(=O)C1CCN(C(=O)c2ccc(N(CCCO)Cc3cnc4nc(N)nc(N)c4n3)cc2)CC1", "target or system": "CYP2C19", "test": "enzyme activity, inhibitor, luciferase", "setting": "10 µM", "quantity": "inhibition", "value": "-9.48%"}
{"SMILES": "[11CH3]Oc1cccc(CCc2cc(O)c(=O)[nH]n2)c1", "target or system": "ATP-dependent translocase ABCB1 (Abcb1a, Mus musculus, UniProt P21447)", "system": "mouse, brain", "setting": "5 min", "quantity": "tracer uptake", "value": "0.43 %ID/g"}
{"SMILES": "C[C@H](O)c1cc(C(=O)N[C@@H](C)Cn2ccc(-c3ccc(C#N)c(Cl)c3)n2)n[nH]1", "target or system": "UGT1A4", "test": "enzyme activity, inhibitor", "system": "human, liver microsomes", "quantity": "IC50", "value": "> 100 µM"}
{"SMILES": "N=C(N)N1CC=C(c2ccc(NC(=O)c3ccc(C4=CCN(C(=N)N)CC4)cc3)cc2)CC1", "target or system": "NIH3T3", "test": "cell growth or viability, MTS", "setting": "24 h", "quantity": "CC50", "value": "41 µM"}
{"SMILES": "COC(=O)C1CCN(C(=O)c2ccc(N(Cc3ccccc3)Cc3cnc4nc(N)nc(N)c4n3)cc2)CC1", "target or system": "CYP2C19", "test": "enzyme activity, inhibitor, luciferase", "setting": "10 µM", "quantity": "inhibition", "value": "107%"}
{"SMILES": "COc1cc2c3c(n(CCCN4CCOCC4)c(=O)c2cc1OC)-c1cc2c(cc1C3=O)OCO2", "system": "female beagle dog, plasma", "setting": "intravenous, 10 mg/m², infusion", "quantity": "Cmax", "value": "75.7 ng/mL"}
{"SMILES": "NC(=O)C1CCCN1C(=O)Cc1ccc(N(CCCO)Cc2cnc3nc(N)nc(N)c3n2)cc1 (stereo not shown)", "target or system": "CYP2C19", "test": "enzyme activity, inhibitor, luciferase", "setting": "10 µM", "quantity": "inhibition", "value": "-4.55%"}
{"SMILES": "N=C(N)NCc1ccc(NC(=O)C23CCC(C(=O)Nc4ccc(C5=CCN(C(=N)N)CC5)cc4)(CC2)CC3)cc1", "target or system": "NIH3T3", "test": "cell growth or viability, MTS", "setting": "24 h", "quantity": "CC50", "value": "439 µM"}
{"SMILES": "C[C@@H]1C[C@@H](c2ccc(Br)cc2)c2c(cc3ccccn23)C(=O)O1 (racemic)", "target or system": "HFF-1", "test": "cell growth or viability, resazurin", "setting": "72 h", "quantity": "CC50", "value": "> 100 µM"}
{"SMILES": "COC(=O)C1CCN(C(=O)c2ccc(SCc3cnc4nc(N)nc(N)c4n3)nc2)CC1", "target or system": "CYP2C19", "test": "enzyme activity, inhibitor, luciferase", "setting": "10 µM", "quantity": "inhibition", "value": "-2.45%"}
{"SMILES": "O=C(Nc1c2c(cc3c1CCC3)CCC2)NS(=O)(=O)/C=C/c1nccs1", "target or system": "CYP2C19", "test": "enzyme activity, inhibitor", "system": "human, liver microsomes", "setting": "10 µM, pH 7.4", "quantity": "inhibition", "value": "10.7%"}
